Measured values taken from PMC6736640 (ACS chemical neuroscience, 2018).

Molecular target: Asyn fibrils (Homo sapiens, UniProt P37840)
Test: Radioligand competition binding on Asyn fibrils with [3H]1
Method in brief: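 Recombinant human Asyn fibrils at 150 nM incubated with 2 nM [3H]1 and test compound (1–1000 nM) in 30 mM Tris-HCl pH 7.4 with 0.1% BSA for 2 h at 37 °C. Bound ligand separated by vacuum filtration through 1.0 μm glass fiber filters, washed three times with cold buffer, and counted by scintillation after overnight incubation. Triplicates. EC50 from sigmoidal fit; Ki = EC50/(1+[radioligand]/Kd).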

Kd: 47 nM
Compound: COc1ccc(/C=C/c2cc(-c3nccs3)on2)cc1 [compound 1, (E)-3-(4-methoxystyryl)-5-(thiazol-2-yl)isoxazole]
